Source: the EternaBench riboswitch data

System: MS2 coat protein
Test: apparent Kd, MS2 coat protein; higher = weaker binding; RNA-MaP array; FMN 200 µM where present
Procedure, shortened: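 Stalled E. coli RNA polymerase transcribed each design on Illumina sequencing-chip clusters. The clusters were titrated with SNAP-549-labelled MS2 coat protein, starting at 0.7 or 1.5 nM and doubling up to 3 µM, first without ligand and then with constant ligand, in 100 mM Tris-HCl pH 7.5, 80 mM KCl, 4 mM MgCl2, BSA, DTT, yeast tRNA and Tween-20. Green signal was normalised to red-channel RNA signal and to the control-cluster median Fmax. The apparent Kd is the median of filtered binding-curve fits made for each cluster.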

[1] = designed as: ON switch for flavin mononucleotide, no ligand
[2] = ligand present: flavin mononucleotide, designed as: ON switch for flavin mononucleotide
[3] = designed as: OFF switch for flavin mononucleotide, no ligand
[4] = ligand present: flavin mononucleotide, designed as: OFF switch for flavin mononucleotide

| Sequence | apparent Kd [1] [nM] | apparent Kd [2] [nM] | apparent Kd [3] [nM] | apparent Kd [4] [nM] |
| --- | --- | --- | --- | --- |
| GCAGCUCCUGACAUGAGGAUCACCCAUGUUCAAUUGUUGAGUCAGGAUAUAGUCUAGAAACUAGACUAGAAGGGAUAUGCUGCU | 12.3 | 10.8 |  |  |
| GCAGGACAUGAGGAUCACCCAUGUCUCAAAUAUUGAGGAUAUGGACACGGUAUAUCCGAACCAGAAGGCAACCUGC | 48.6 | 39.8 |  |  |
| GCAGGAUAAGUGAGGAUAUACCUCUGGAUACAGAGGUAGAAGGCACAUGAGGAUCACCCAUGUUACUCACCUGC |  |  | 11.9 | 33.8 |
| GCAGGUCGUGUGAGGAUAUCAUAGUUUAGCGGAGAUGAGAAGGCACAUGAGGAUCACCCAUGUCCAUCCUGCCU |  |  | 36 | 92.6 |
| GCAUAUGUCGUCUACAUGAGGAUCACCCAUGUUGAUAAACAUGAGGAUAUUGAUAAGAAUUGUAUCGAGAAGGUAUGUAGGUGC | 258 | 347 |  |  |
| GCAUGCUAUGUCAGGAUAUACCUGUGGAUACAUAGGUAGAAGGGACAUGAGGAUCACCCAUGUCCUAAUCAUGC |  |  | 12.8 | 14.9 |
| GCCAACUCAUGAGGAUAUGGCACCUUAUUGGUGCCAGAAGGCGUGUCUAUUGACAUGAGGAUCACCCAUGUAUUAUAGUUGGCA | 678 | 105 |  |  |
| GCCAAUGUGGAGGAUAUCGACUUCGAAAGAAGUCGAGAAGGCCACACAUGAGGAUCACCCAUGUGAUGCCUGGC |  |  | 199 | 231 |
| GCCAGAGCAGGAUAUUCAAUAUCACACAUGAGGAUCACCCAUGUCUAUCGAAAGAUAGAGGGAGAAGGGCUCUGGC |  |  | 64.3 | 18.3 |
| GCCAGUUAUGUAGGAUAUGCGAAGCGAGCCUGAGCAGAAGGACAUGAGGAUCACCCAUGUGUUGCGGUUUGAGUACUGAUCGCU |  |  | 24.4 | 89.4 |
| GCCAGUUAUGUAGGAUAUGCGAGGCGAGCCUGAGCAGAAGGACAUGAGGAUCACCCAUGUAUUGCGGUUUGAGUUCUGAUCGCU |  |  | 23.4 | 58.6 |
| GCCAUCACAUGAGGAUAUGCUCCCGUUUCGGGAGCAGAAGGCGUGUCAUAAGACAUGAGGAUCACCCAUGUAGCUAAGAUGGCA | 321 | 12.6 |  |  |
| GCCAUCGCAUGAGGAUAUGCUCCGGUUUCCGGAGCAGAAGGCAUGUAAUAAGACAUGAGGAUCACCCAUGUAGUUAAGAUGGCA | 7.11 | 5.55 |  |  |
| GCCAUCGCAUGAGGAUAUGCUCCGGUUUCCGGAGCAGAAGGCAUGUCAUAAGACAUGAGGAUCACCCAUGUAGUUAAGAUGGCA | 715 | 33.6 |  |  |
| GCCAUCGCAUGAGGAUAUGCUCCGGUUUCCGGAGCAGAAGGCAUGUGAUAACACAUGAGGAUCACCCAUGUAGUUAAGAUGGCA | 5.51 | 4.62 |  |  |
| GCCAUCGCAUGAGGAUAUGGCACCGUUUCGGUGCCAGAAGGCAUGUCAAAUGACAUGAGGAUCACCCAUGUAGUUAAGAUGGCC | 157 | 13 |  |  |
| GCCAUCGCAUGAGGAUAUGGCACCGUUUCGGUGCCAGAAGGCAUGUCAUAAGACAUGAGGAUCACCCAUGUAGUUAAGAUGGCA | 741 | 47.6 |  |  |
| GCCAUCGUAUGAGGAUAUGGCACCGAAACGGUGCCAGAAGGCAUGUCAAUAGACAUGAGGAUCACCCAUGUGUUAUCGAUGGCA | 379 | 36.5 |  |  |
| GCCAUCGUAUGAGGAUAUGGCACCGAACCGGUGCCAGAAGGCAUGUCAAUAGACAUGAGGAUCACCCAUGUGUUAUCGAUGGCA | 147 | 13.1 |  |  |
| GCCAUUUAUGUAGGAUAUGCGAGGCGAGCCUGAGCAGAAGGACAUGAGGAUCACCCAUGUAUUGCGGUUUAUGUUCAGAUCGCU |  |  | 16.1 | 18.3 |
| GCCCUCUCUGAGGAUAUUAUCUGGUUCGAUUGAUAAGAAGGCAGUACAUGAGGAUCACCCAUGUGGUUCGUUUG |  |  | 109 | 303 |
| GCCGAAUGAACAUGAGGAUCACCCAUGUACAGGAAACUGAAUGAGGAUAUCCAUAGCAAAGCUAUGGAGAAGGCAUGGGUCGGC | 465 | 99.7 |  |  |
| GCCGAUUAAGUGAGGAUAUACCUAUGGAUACAUAGGUAGAAGGCACAUGAGGAUCACCCAUGUUCCUCAUCGGC |  |  | 16.8 | 132 |
| GCCGGCUAAUGAGGAUAUGGCACCUUAUUGGUGCCAGAAGGCAUGUCAAUUGACAUGAGGAUCACCCAUGUAUUAUAGUUGGCG | 422 | 115 |  |  |
| GCCGUGUUAGGAUAUUAAAGACCUGCGCCAAACGCAGGAAGUAAGAAGGAACAUGAGGAUCACCCAUGUGUCCG |  |  | 17.2 | 14.5 |
| GCCUCACAUGAGGAUCACCCAUGUCAGGAUAUAGGAGGCGGUAGAAAUCCUACCGCCGCUAGAAGGGACUGGCA |  |  | 42.8 | 90.7 |
| GCCUCACAUGAGGAUCACCCAUGUCAGGAUAUCUCAGCCUCACAUCAAACAAGGCUUCAGAGAAGGGACGUAAA |  |  | 37.4 | 77.4 |
| GCCUCAGAAUUAAUUGUGAGAAGCAGAAGGCUAUAUCUUAUGUUAAACAUGAGGAUCACCCAUGUAGAGGAUAUGCUAUUACAG |  |  | 7.68 | 17.7 |

| Sequence | apparent Kd [1] [nM] | apparent Kd [2] [nM] | apparent Kd [3] [nM] | apparent Kd [4] [nM] |
| --- | --- | --- | --- | --- |
| GCCUGGACAGAGAAGGGCUACUCCAACCACAUGAGGAUCACCCAUGUUAGCAGGAUAUCUGGCAGGGCAUCCUCAAUUAUUAAA | 91.6 | 19.8 |  |  |
| GCCUUAUCCGUCAGGAUAUACAGCUGUUAGUUGUUGUAGAAGGGACAUGAGGAUCACCCAUGUACGUACCAUUG |  |  | 19.2 | 22.2 |
| GCGAAGGGAGGAUAUCCGCGCGCGCACAUGAGGAUCACCCAUGUGCGCGCGCGCGCGCGCGGAGAAGGCCCGGUGC |  |  | 16.4 | 13.4 |
| GCGAGCAUACAGAAGGGAUCGUCGUAGCGGCUGUCAGGAUAUGUAGCUUGGCCUAAACAUGAGGAUCACCCAUGUAUAAUGCUA | 175 | 21 |  |  |
| GCGAGCGUACUUGCAACAUGAGGAUCACCCAUGUUAACUGGACAGGAUAUGGUACCGUUUCGGUACCAGAAGGGUUCACUCAUG | 137 | 250 |  |  |
| GCGCUUAUACAGAAGGCCAUAUACAUGAGGAUCACCCAUGUCGAAUCUUGGAGGAUAUGUUAUUAAUUACACGCAGAUGAGCGC | 15.8 | 6.19 |  |  |
| GCGGAUCUAGGAUAUACAUGAGGAUCACCCAUGUAAACUCUCUUGGAUGACUACUAUUGUAGAAGGAGAUAAGC |  |  | 25.4 | 41 |
| GCGGUACAUGAGGAUCACCCAUGUCAGGAUAUCCGCUGUUUGUUGAUUAGCAGGCGGUGGAGAAGGGACUUCGC |  |  | 36.6 | 36 |
| GCGGUAUUGUAAGGAUAUACUCUGUGAUGAAGAGUAGAAGGUACUUACAUGAGGAUCACCCAUGUUUAACGUGAAAAUAACCGC | 47 | 22.6 |  |  |
| GCGGUAUUGUAAGGAUAUACUCUGUGAUGAAGAGUAGAAGGUACUUACAUGAGGAUCACCCAUGUUUAACGUGAAAAUUACCGC | 26.5 | 16.7 |  |  |
| GCGUAACAUGAGGAUCACCCAUGUGCCCGAGAAUUCGGGCCGAGAAGGGUGACCGGACGUAUGGCACAGGAUAUCGACGUUUUG | 33.6 | 48.4 |  |  |
| GCGUAGUUCUAGAAGGUGCUAGCGAUAAGCUAGCAAGGAUAUAGACAUGAGGAUCACCCAUGUCUUUGUGACAUCGACAUACGC |  |  | 5.62 | 7.03 |
| GCGUAUUUAAUAUUUAUAUAAUUGUCAGAAGGUGAAAAGACGACAUGAGGAUCACCCAUGUAAUUCAAGGAUAUGAUUAAGCGC | 30.7 | 15.8 |  |  |
| GCGUCACAAUUAGAACCAAUACGAACAUGAGGAUCACCCAUGUAGGAUAUGCUAGAAGUUGAGUUGCAGAAGGACAUAUAACGC |  |  | 12 | 10.9 |
| GCGUGACAUGAGGAUCACCCAUGUGAGGAUAUCUGGAUAAUCUUUAUUUUAGAUAUCCAGAGAAGGCACAUGCU |  |  | 162 | 117 |
| GCGUGCGAUAGGACGUCUGAGGGCAGAAGGCACAUGAGGAUCACCCAUGUAACGAUCUCUUCAAGUGAGGAUAUGUGCUCAUUG |  |  | 29.7 | 114 |
| GCGUGGAAUACAGGAUAUGUUGUACAAUAAUCUUUGAGGCAUUGAGAUUAUACAGAAGGGUAAACAUGAGGAUCACCCAUGUAA |  |  | 31 | 25.1 |
| GCGUGGUUCUAGAAGGUGCUAGCGAUAAGCUAGCAAGGAUAUAGACAUGAGGAUCACCCAUGUCUUAAUGAAAUGGACACACGC |  |  | 5.3 | 4.85 |
| GCGUUGAACGAGAAGGCCAAUACAUGAGGAUCACCCAUGUAGUGAAGUAUUGGAGGAUAUCGAUCGGCGUCUCAUGAGCAACGC |  |  | 7.49 | 19.6 |
| GCGUUGAACGAGAAGGCCAAUACAUGAGGAUCACCCAUGUUAAGAUGUUUUGGAGGAUAUCGAUCGUCGUCUCAUGAGCAACGC |  |  | 5.3 | 6.24 |
| GCGUUGAACGAGAAGGCCAAUACAUGAGGAUCACCCAUGUUAAGUUGUUUUGGAGGAUAUCGAACGCAUUCAAUAUUGCAACGC |  |  | 6.65 | 5.84 |
| GCUAAGCGAAUUAAGAUGAAUAGAACAUGAGGAUCACCCAUGUAGGAUAUGCUACACAAAGUGUAGCAGAAGGACAAGCUUAGC |  |  | 20.2 | 25.4 |
| GCUAGAUUUGCAGGAUAUUGUAAUUUAUUAUUUCAAGAAGGGCAUUACAUGAGGAUCACCCAUGUCAUCCUAUGGUUUACUAGC |  |  | 9.57 | 23.1 |
| GCUAGGAAUGUCAGGAUAUGCAGAACCUUGGUUCUGCAGAAGGGACAUGAGGAUCACCCAUGUGCUAACCUAGC |  |  | 29.6 | 113 |
| GCUAGUAUUGCAGGAUAUUGUAAUUUAUUAUUUCAAGAAGGGCAUUACAUGAGGAUCACCCAUGUCAUCCUAUGGUUUACUAGC |  |  | 9.2 | 19.9 |
| GCUAUAGCGGAGGAUAUCCCGAAAAGAAGUUUAGGAGAAGGCCGCACAUGAGGAUCACCCAUGUGAGUCCGCAA |  |  | 22.7 | 119 |
| GCUAUUGAUGUAGGAUAUGAUAUAGAAACUAUGUCAGAAGGACAUGAGGAUCACCCAUGUCAAUGGAUGGAGAGAAGAGAUGGC |  |  | 28 | 30.7 |
